Screening results from PubChem BioAssay.
CHOP UPR activ: apoptotic UPR (CHOP) activation; CHO-CHOP luciferase reporter, luminescence; percent of tunicamycin response over DMSO baseline; activation, % at 10 µM; 330,000 compounds, 0.34% hits;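 active means at 10 µM dose, activation of 40% or more, normalized to positive control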
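Dosing – one dose, 10 µM in 0.5% DMSO · System – CHO-CHOP cells, stable luciferase reporter of PERK-eIF2a-CHOP signalling · Input – 500 cells/well · Control set – tunicamycin 10 µg/mL final as positive, DMSO-only wells as negative · Timing – 6 h compound treatment, 37 °C · Measure – % activation vs tunicamycin · Technique – luminescence read with Steady-Glo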
XBP1 UPR activ: activators of adaptive arm of unfolded protein response (XBP1); AID 463104; activation, % at 20 µM; 330,000 compounds, 0.33% hits; CHO-XBP1 luciferase reporter, IRE1-XBP1 UPR activation, luminescence; percent of tunicamycin response, DMSO as zero;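 active means versus positive control, 20 µM dose yields 30% or more activation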
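incubation = overnight seeding at 37 °C, 6 h compound treatment at 37 °C | assay system = CHO-XBP1 cells stably carrying IRE1-XBP1-driven luciferase reporter | input = 1000 cells per well | detection = luciferase luminescence | dosing = single point, 20 µM final compound, 1% DMSO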
ANO1 block: mouse TMEM16A channel inhibition, primary screen; HEK293 TMEM16A/YFP iodide influx fluorescence, ionomycin; normalized B-score (activity score, 25-100; higher = stronger inhibition) at 10 µM; Q8BHY3; AID 588511; 310,000 compounds, 1.2% hits;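 active means ratio plate-corrected score three or more library SD toward inhibition, starting fluorescence score within five deviations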;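 further: score derived from kinetic fluorescence span divided by baseline fluorescence per well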
Target sequence (Q8BHY3 whole entry, looked up): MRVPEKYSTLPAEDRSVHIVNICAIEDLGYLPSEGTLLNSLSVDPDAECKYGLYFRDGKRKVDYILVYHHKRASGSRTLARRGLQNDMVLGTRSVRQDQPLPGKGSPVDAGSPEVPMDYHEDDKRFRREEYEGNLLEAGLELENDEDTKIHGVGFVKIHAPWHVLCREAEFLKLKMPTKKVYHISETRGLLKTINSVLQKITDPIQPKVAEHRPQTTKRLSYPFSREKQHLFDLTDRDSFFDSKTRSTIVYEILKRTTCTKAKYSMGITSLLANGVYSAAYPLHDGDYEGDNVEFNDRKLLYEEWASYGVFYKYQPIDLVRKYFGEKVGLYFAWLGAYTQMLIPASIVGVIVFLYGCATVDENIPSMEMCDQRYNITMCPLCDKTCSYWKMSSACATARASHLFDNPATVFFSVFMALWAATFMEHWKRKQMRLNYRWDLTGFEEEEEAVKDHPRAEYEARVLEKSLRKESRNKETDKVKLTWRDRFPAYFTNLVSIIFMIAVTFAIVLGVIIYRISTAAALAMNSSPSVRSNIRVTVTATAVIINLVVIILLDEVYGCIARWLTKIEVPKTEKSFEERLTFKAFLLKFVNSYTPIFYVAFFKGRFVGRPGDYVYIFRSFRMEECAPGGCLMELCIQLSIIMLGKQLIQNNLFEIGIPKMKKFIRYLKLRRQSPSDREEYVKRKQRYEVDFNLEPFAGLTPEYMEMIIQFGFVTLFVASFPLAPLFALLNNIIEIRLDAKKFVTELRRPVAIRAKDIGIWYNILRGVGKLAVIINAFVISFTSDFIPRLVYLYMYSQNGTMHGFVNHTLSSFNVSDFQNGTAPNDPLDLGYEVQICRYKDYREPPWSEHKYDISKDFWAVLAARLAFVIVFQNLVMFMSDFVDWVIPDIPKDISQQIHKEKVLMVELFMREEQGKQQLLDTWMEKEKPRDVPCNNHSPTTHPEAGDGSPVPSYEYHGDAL
CHOP inhibitor: inhibitors of CHOP induction in ER stress response | CHO-K1 CHOP-promoter luciferase, tunicamycin-induced, 15-18 h | inhibition, % at 10 µM | 220,000 compounds, 3.8% hits | AID 2732;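 active means compounds that reduced the stress-induced luciferase reporter signal by more than about 70% of percent inhibition, limit read from the data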
ANO1 activ: activators or potentiators of mouse TMEM16A chloride channel; B-score at 10 µM; HEK293 TMEM16A/YFP-H148Q/I152L, iodide quench fluorescence; stronger effect = lower value; Q8BHY3; 340,000 compounds, 0.3% hits;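 active means fluorescence-ratio B-score plate-corrected deviation score at least 3 library SD below zero, with starting fluorescence score within 5 deviations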;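 further: channel opened by trigger with iodide after compound preincubation; score built on the fluorescence ratio of max minus min over baseline; more negative score means more quench and so TMEM16A activation or potentiation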
Hep lipid drop: modulators of hepatic lipid droplet formation | AML12 mouse hepatocytes, oleate lipid droplets, BODIPY imaging | inhibition, % at 6.5 µM | 240,000 compounds, 0.4% hits | AID 1656;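 active means lipid droplet intensity inhibited by at least 50%, with more than 500 cells counted; inconclusive means wells with under 300 cells, treated as cytotoxic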
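Technique: fluorescence imaging, 20x objective, two fields per well / Assay system: AML12 hepatocytes (mouse) / Measure: % inhibition of lipid droplet signal / Doses: 6.5 µM single-point dosing / Incubation: overnight exposure / Reagent: 100 µM oleic acid challenge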
Of the large screens only hits and unclear results are named; the others gave an inactive call; ! = not active in a repeat. An excerpt weighted towards active compounds, which were near 4.2% of everything screened.

CSc1ccc(S(=O)(=O)NCc2ccc(Cl)cc2Cl)cc1	CHOP inhibitor 89
CCc1ccc(NC(=O)NCC2CCN(c3ccc(OC)cc3)C2)cc1 (centres undefined)	none
CC(C)c1cc(C(=O)OCC(=O)NC(=O)NCc2ccco2)c(O)c(C(C)C)c1	CHOP inhibitor 102
O=C(/C=C/C=C/c1ccccc1)CC1(O)C(=O)N(CCc2ccccc2)c2ccccc21 (centres undefined)	CHOP inhibitor 78 (no result: Hep lipid drop)
COc1ccc2cc3c(N)nn(C(=O)Cc4ccc(Cl)cc4)c3nc2c1	CHOP inhibitor 83 (no result: Hep lipid drop)
COc1cc(NC(=O)c2cc(-c3ccco3)on2)cc(OC)c1OC	none (no result: CHOP inhibitor)
NC(=O)c1ccc(NC(=O)COc2cccc3ccccc23)cc1	none (no result: CHOP inhibitor)
Cc1cc(C)nc(Nc2n[nH]c(COc3ccc(Cl)cc3)n2)n1	CHOP inhibitor 93 (no result: Hep lipid drop)
CCN(CC(=O)Nc1c(F)cccc1F)C(=O)/C=C/c1ccc(S(=O)(=O)N2CCCCCC2)cc1	ANO1 block 25 (no result: CHOP inhibitor, Hep lipid drop)
Cn1c2c(c(=O)n(C)c1=O)CN(CC1CCCO1)CN2 (centres undefined)	CHOP inhibitor 73 (no result: Hep lipid drop)
O=C1/C(=C/c2cccs2)N=C(c2cccs2)N1Nc1ccccc1	CHOP inhibitor 93.9
COc1ccc(/C=N/N=C2\CC3CCC2(C)C3(C)C)cc1O (centres undefined)	none
CCC(=O)Nc1cc(-c2nn(C)c(=O)c3ccccc23)ccc1OC	none
Nc1nc(SCc2ccc([N+](=O)[O-])cc2)c2ncn([C@@H]3O[C@H](CO)[C@H](O)C3O)c2n1 (some centres undefined)	none (no result: CHOP UPR activ, XBP1 UPR activ, ANO1 block, ANO1 activ, Hep lipid drop)
O=C(NN1c2ccccc2CCc2ccccc21)c1ccccc1Br	CHOP inhibitor 76 (no result: Hep lipid drop)
O=C(CSc1nc2sc3c(c2c(=O)n1-c1ccccc1)CCCC3)NCc1ccco1	CHOP inhibitor 84
Cc1c(NC(=O)[C@@H](NC(=O)c2ccc(Cl)c([N+](=O)[O-])c2)C(C)C)c(=O)n(-c2ccccc2)n1C	none (no result: ANO1 block, CHOP inhibitor, Hep lipid drop)
CCCCOc1ccc(S(=O)(=O)N2CCCCCC2)cc1	CHOP inhibitor 91
COc1ccc(C(=O)COC(=O)c2ccc(OC)c(OC)c2)cc1OC	CHOP inhibitor 75
O=C(NC(=S)NC1CCCC1)c1ccccc1Br	CHOP inhibitor 83
CC(Cl)C(=O)NC(=O)NC12CC3CC(CC(C3)C1)C2 (centres undefined)	none
NC1=NC[C@H](Cc2ccc(O)cc2)N1CCCCC1CCCCC1	none
Cc1ccc(C(NC(=O)C2CCCCC2)c2c(O)ccc3ccccc23)cc1 (centres undefined)	Hep lipid drop 57
COc1cccc(C2c3c(-c4cc(Cl)c(C)cc4O)n[nH]c3C(=O)N2Cc2cccnc2)c1 (centres undefined)	CHOP inhibitor 75.3
CC(C)Sc1nc(N2CCOCC2)c2c3c(sc2n1)COC(C)(C)C3	CHOP inhibitor 82 (no result: Hep lipid drop)
O=C(CCCN1C(=O)C2CC=CCC2C1=O)Nc1cccc(F)c1 (centres undefined)	none (no result: CHOP inhibitor)
c1ccc(Cn2nnnc2C(c2cccs2)N2CCc3ccccc3C2)cc1 (centres undefined)	CHOP inhibitor 76
COc1cccc(N2CCN(c3ncnc4c3[nH]c3ccc(F)cc34)CC2C)c1 (centres undefined)	ANO1 block 100 (no result: CHOP inhibitor, Hep lipid drop)
CCOC(=O)N1CCN(c2nc(-c3ccco3)cc(C(F)(F)F)n2)CC1	CHOP inhibitor 86 (no result: Hep lipid drop)
CN1CCN(S(=O)(=O)c2ccc(NS(=O)(=O)c3ccccc3)cc2)CC1	none (no result: CHOP inhibitor)
O=C(Nc1nc2cc(Cl)ccc2s1)C1CCCN(S(=O)(=O)c2cccc3cccnc23)C1 (centres undefined)	CHOP inhibitor 75 (no result: Hep lipid drop)
CC#CC(=O)N1CCC(CCC(=O)N(C)Cc2ccccc2)CC1	none (no result: CHOP inhibitor)
CCCCCC(=O)Nc1ccc(N2CCN(C(=O)CCC)CC2)cc1	ANO1 block 100
Cc1ccccc1NCCC(=O)Nc1ccc(Cl)cc1	none (no result: CHOP inhibitor)
C/C(=N\NC(=O)c1ccc(O)cc1)c1ccc2c(c1)Nc1ccccc1S2	ANO1 block 25
COc1cccc(NC(=O)C(=O)NCCC2CCCCN2S(=O)(=O)c2cccs2)c1 (centres undefined)	none (no result: CHOP inhibitor, Hep lipid drop)
CCN1CCN(c2ccc(Nc3ccnc4ccccc34)cc2)CC1	none (no result: ANO1 block, CHOP inhibitor, Hep lipid drop)
CC1CN(C(=O)CCC(=O)NCc2ccccc2)c2ccccc2O1 (centres undefined)	none (no result: CHOP inhibitor)
Cc1ccc(Cl)cc1NC(=O)CSc1sc2c(O)cc(=O)[nH]c2c1C#N	ANO1 activ -4.9 (no result: CHOP inhibitor)
CC1CC(C)CN(CCOc2ccc(Cl)cc2Cl)C1 (centres undefined)	none
COC(=O)C(CCSC)NC(=O)CNS(=O)(=O)c1ccc(Br)cc1 (centres undefined)	CHOP inhibitor 80 (no result: Hep lipid drop)
CCOc1c(Cl)cc(/C=C/C(=O)N(CC)CC(=O)NCc2cccs2)cc1OC	none (no result: CHOP inhibitor, Hep lipid drop)
O=[N+]([O-])c1ccc(Oc2ccc(S(=O)(=O)N3CCOCC3)cc2)cc1	none (no result: CHOP inhibitor)
CCN(CCNC(=O)c1ccc(C#N)cc1)c1cccc(C)c1	none (no result: CHOP inhibitor)
Cc1ccc2c(c1)nnn2C1CCN(C(=O)c2ccccc2F)CC1	none
CC1Cc2ccccc2N1C(=O)CNc1ccccc1N1CCCCC1 (centres undefined)	CHOP inhibitor 74
Cc1ccc(C)n1-n1cnc2sc(-c3ccccc3)cc2c1=O	CHOP inhibitor 78.5
COc1cc(OC)cc(-c2cc3nc(C)c(CCC(=O)NCc4ccccc4)c(C)n3n2)c1	CHOP inhibitor 84
Cc1ccc(C(=O)NNC2=Nc3cccc4cccc2c34)cc1	CHOP inhibitor 89
Nc1ncc(Br)cc1S(=O)(=O)Nc1cc(C(F)(F)F)cc(C(F)(F)F)c1	ANO1 block 100, ANO1 activ -5 (no result: CHOP inhibitor)
CCOC(=O)C1=C(C)N=c2s/c(=C\c3ccc(O)c([N+](=O)[O-])c3)c(=O)n2C1c1ccccc1OC (centres undefined)	ANO1 block 100 (no result: CHOP inhibitor)
CC(C)(C)C(=O)Nc1cc2nn(-c3ccccc3)nc2cc1Cl	CHOP inhibitor 79.9 (no result: CHOP UPR activ, XBP1 UPR activ, ANO1 block)
Cc1ccc(C(C#N)c2ccc(C(=O)c3ccc(F)cc3)cc2)cc1 (centres undefined)	ANO1 block 25
CCOc1cc2c(cc1O)C(=NOC)CC1C2CCC2(C)C(O)CCC12 (centres undefined)	ANO1 activ -6.6 (no result: CHOP UPR activ, XBP1 UPR activ, ANO1 block, CHOP inhibitor, Hep lipid drop)
CCNC(=S)NNC(=O)c1cc(-c2ccccc2C)nc2ccccc12	none (no result: Hep lipid drop)
CCc1c(C)c(C#N)c2nc3ccccc3n2c1Cl	CHOP inhibitor 110 (no result: CHOP UPR activ, XBP1 UPR activ, ANO1 block, ANO1 activ)
Cc1ccccc1CSCC(=O)c1c(N)n(CC(C)C)c(=O)n(C)c1=O	CHOP inhibitor 81.1
COc1ccc(CN2CCN(Cc3ccc(Br)cc3)CC2)c(OC)c1OC	ANO1 block 25 (no result: CHOP inhibitor)
CCOC(=O)c1c(NC(=O)COc2cccc3c2CCN(C)C3=O)sc2c1CCC2	CHOP inhibitor 82
Cc1nnc(Sc2cc(NCCCO)c([N+](=O)[O-])c3nonc23)s1	none (no result: CHOP UPR activ, XBP1 UPR activ, ANO1 block)
